Results of several laboratories.
Protocols differ between the studies behind these lines.
Target: Serine/threonine-protein kinase NIM1 (NIM1K, Homo sapiens, UniProt Q8IY84)

The remaining activity of `O=C(Nc1cnn(-c2csc(C(=O)NC3COC3)c2)c1)Nc1ccccc1Cl` is reported as 101% (enzyme activity, inhibitor; 5 µM).
The remaining binding of `Cc1c(C(=O)O)cc(-c2ccc(C3CCNCC3)cc2)c2ccc(-c3ccc(C(F)(F)F)cc3)cc12` is reported as 92% (binding, competition with immobilised ligand; 1 µM).
For `Cc1ccc(NC(=O)c2ccc(C)c(C(F)(F)F)c2)cc1C#Cc1nn(C2CCC(O)CC2)c2ncnc(N)c12` (centres unmarked), the remaining signal was 131% (cell-free assay; 10 µM).
With `Cc1cnc(NC2CCOCC2)nc1-n1cnc(C(=O)NC(CN)c2cc(F)cc(Cl)c2)c1` (centres unmarked) the remaining activity was 40% (enzyme activity, inhibitor, radiometric; 1 µM).
With `Nc1ncnc2occ(-c3ccc(NC(=O)Nc4cc(C(F)(F)F)ccc4F)cc3)c12` the remaining signal was 67% (cell-free assay, inhibitor; 20 µM).
The inhibition of `CC/C(=N\NC(=O)NCc1cccc(O)c1)c1ccc(O)c(C)c1O` is reported as -2.9% (enzyme activity, inhibitor; 0.1 µM).
`COc1cc(-c2cn(C3CCc4ccccc4N(CC(F)(F)F)C3=O)nn2)ccc1-n1ccc(C)n1` (centres unmarked) has a remaining binding of 80% (cell-free assay, competition with immobilised ligand; 1 µM).
The activity vs control of `Cc1cc(NC(=O)c2cccc3cc(-c4cccc5[nH]nc(N)c45)ccc23)ccc1F` is reported as 115% (enzyme activity, inhibitor; 0.1 µM).
The inhibition of `CN1CC(Oc2cnc(C#N)cc2-c2ccn3nc(NC(=O)C4CC4)cc3c2)C1` is reported as 8% (enzyme activity, inhibitor; 1 µM).
With `COc1cc(Cl)c(C(=O)N[C@@H](CN[C@H]2CC[C@@H](N)CC2)Cc2ccc(C#N)cc2)cc1-c1ccc(CN[C@H](C)c2ccc(C)cc2)o1` the remaining activity was 98% (enzyme activity, inhibitor; 1 µM).
The remaining activity of `O=C(Nc1cnn(-c2csc(C(=O)NC3COC3)c2)c1)Nc1c(F)cccc1Cl` is reported as 70.7% (enzyme activity, inhibitor; 5 µM).
